Residues, ends and D or L forms follow the SMILES beside them. *: point of attachment. AMC = Cc1cc(=O)oc2cc(N*)ccc12; Cbz = O=C(OCc1ccccc1)*
What was measured:
[1] = molecular target: cathepsin B activity in human neuroblastoma cell lysate (Homo sapiens, UniProt P07858); assay: Cathepsin B activity in neuroblastoma cell homogenate in presence of inhibitors; assay type: biochemical; conditions: 1 μM inhibitor; SHSY5Y homogenate; Z-Arg-Arg-AMC substrate; pH 5.5
Outline: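 SHSY5Y cells were grown in 50% MEMalpha/50% F12-K with 10% heat-inactivated FBS at 37 °C under 5% CO2. They were collected in 0.32 M sucrose and freeze-thawed to give homogenate. CA-074-sensitive activity was taken as cathepsin B. Protein was measured by DC assay. Output is nmol AMC/μg/min, mean ± SD, Student's t-test.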

Cathepsin V [2] = molecular target: T1, Cathepsin V (Homo sapiens, UniProt O60911); assay: Specificity of peptide-AMC substrates: cleavage by cathepsin V; assay type: biochemical
cathepsin B [3] = molecular target: T2, cathepsin B (Homo sapiens, UniProt P07858); assay: pH profile of cathepsin B activity with peptide-AMC substrates; assay type: biochemical; conditions: substrate 60 μM, pH 2 to 9
Outline: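 Activated cathepsin B (0.04 ng/μL) was run with 60 μM of each peptide-AMC substrate. Buffers were 50 mM citrate phosphate at pH 2.2–7.4 in 0.4-unit steps plus pH 7.2, and 50 mM Tris-HCl at pH 7.4–9.0. Assays ran at 25 °C with ex360/em460. Activity was taken as RFU/sec, the highest slope over 10 consecutive readings. Results are mean ± SEM, n=3.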

Cathepsin L [4] = molecular target: T3, Cathepsin L (Homo sapiens, UniProt P07711); assay: Specificity of peptide-AMC substrates: cleavage by cathepsin L; assay type: biochemical
Cathepsin K = molecular target: T4, Cathepsin K (Homo sapiens, UniProt P43235); assay: Specificity of inhibitors: cathepsin K activity with Z-Phe-Arg-AMC; assay type: biochemical; conditions: for % inhibition: pH 4.6, at 16 μM (16,000 nM) inhibitor
T4 sequence (P43235 115-329): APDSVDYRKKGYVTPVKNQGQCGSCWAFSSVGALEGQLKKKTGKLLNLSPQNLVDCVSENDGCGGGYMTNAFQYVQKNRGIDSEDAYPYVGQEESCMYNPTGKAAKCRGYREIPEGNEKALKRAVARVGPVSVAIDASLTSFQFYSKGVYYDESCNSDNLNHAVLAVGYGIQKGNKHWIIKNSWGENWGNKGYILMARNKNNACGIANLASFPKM

Cathepsin H = Cathepsin H (Homo sapiens, UniProt P09668); assay: Specificity of inhibitors: cathepsin H activity with Arg-AMC; assay type: biochemical
[5] = molecular target: intracellular cathepsin B in SHSY5Y human neuroblastoma cells (Homo sapiens, UniProt P07858); assay type: cell-based; conditions: 50 μM, 6 hrs
Outline: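 Intact SHSY5Y cells were treated with test compound for 6 h at 37 °C. They were washed 3× in PBS, homogenised in 0.32 M sucrose and freeze-thawed. Cathepsin B activity was taken as the CA-074-sensitive fraction, normalised to DC-assay protein. Output is nmol AMC/μg/min, mean + SD, n=6, t-test.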

Cathepsin X = Cathepsin X (Homo sapiens, UniProt Q9UBR2); assay type: biochemical; conditions: pH 4.6, without pre-incubation
Cathepsin S = Cathepsin S (Homo sapiens, UniProt P25774); assay: Specificity of inhibitors: cathepsin S activity with Z-Phe-Arg-AMC; assay type: biochemical; conditions: for IC50 / % inhibition: Cathepsin S; for IC50: without pre-incubation; for % inhibition: at 16 μM (16,000 nM) inhibitor
cathepsin B [6] = molecular target: T2, cathepsin B; assay: Cathepsin B inhibition, fluorogenic assay with Z-Phe-Arg-AMC substrate; assay type: biochemical; conditions: for reduction of cathepsin B activity with Z-Phe-Arg-AMC as substrate: 64 nM inhibitor; for Ki: irreversible inhibitor KI, mean ± SD
Cathepsin V [7] = molecular target: T1, Cathepsin V; assay: Specificity of inhibitors: cathepsin V activity with Z-Phe-Arg-AMC; assay type: biochemical; conditions: for IC50: without pre-incubation
Cathepsin L [8] = molecular target: T3, Cathepsin L; assay: Specificity of inhibitors: cathepsin L activity with Z-Phe-Arg-AMC; assay type: biochemical; conditions: for IC50: pH 4.6, without pre-incubation
Cathepsin C = Cathepsin C (Homo sapiens, UniProt P53634); assay: Specificity of inhibitors: cathepsin C activity with Gly-Arg-AMC; assay type: biochemical; conditions: for IC50: Cathepsin C, without pre-incubation
[9] = cathepsin B, pH 4.6, without preincubation, Z-Phe-Arg-AMC 40 μM
[10] = cathepsin B, pH 7.2, without preincubation, Z-Phe-Arg-AMC 40 μM
[11] = pH not stated in the sentence for Z-Glu-Lys-AMC, pH 4.6 for Z-Phe-Arg-AMC

T1 sequence (O60911 114-334): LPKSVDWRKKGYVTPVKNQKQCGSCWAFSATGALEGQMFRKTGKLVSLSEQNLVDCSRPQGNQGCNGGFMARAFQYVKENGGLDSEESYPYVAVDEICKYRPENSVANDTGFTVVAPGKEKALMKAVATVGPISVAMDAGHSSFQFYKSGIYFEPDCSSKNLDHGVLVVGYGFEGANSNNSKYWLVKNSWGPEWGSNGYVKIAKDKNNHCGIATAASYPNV
Sequence of Cathepsin H (P09668 116-335 limits assumed, other chains not shown): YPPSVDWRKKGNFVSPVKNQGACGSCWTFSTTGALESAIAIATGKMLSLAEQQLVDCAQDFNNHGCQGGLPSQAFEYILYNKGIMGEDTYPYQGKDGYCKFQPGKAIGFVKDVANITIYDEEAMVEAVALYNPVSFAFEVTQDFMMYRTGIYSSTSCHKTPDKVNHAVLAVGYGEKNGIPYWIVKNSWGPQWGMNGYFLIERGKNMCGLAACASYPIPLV
T3 sequence (P07711 114-333): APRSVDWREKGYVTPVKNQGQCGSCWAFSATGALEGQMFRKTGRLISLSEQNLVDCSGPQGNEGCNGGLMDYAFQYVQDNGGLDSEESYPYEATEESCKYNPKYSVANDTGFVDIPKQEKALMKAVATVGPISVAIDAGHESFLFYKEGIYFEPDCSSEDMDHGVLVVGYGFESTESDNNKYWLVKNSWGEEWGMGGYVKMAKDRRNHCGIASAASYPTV
Sequence of Cathepsin S (P25774 115-331): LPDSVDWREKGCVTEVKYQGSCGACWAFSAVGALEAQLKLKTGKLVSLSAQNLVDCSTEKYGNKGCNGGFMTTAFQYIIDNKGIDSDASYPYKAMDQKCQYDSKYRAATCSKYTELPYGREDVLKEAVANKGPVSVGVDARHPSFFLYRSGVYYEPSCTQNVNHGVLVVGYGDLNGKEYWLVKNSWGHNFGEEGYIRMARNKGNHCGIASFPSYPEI
Sequence of Cathepsin C (P53634 25-134 limits assumed): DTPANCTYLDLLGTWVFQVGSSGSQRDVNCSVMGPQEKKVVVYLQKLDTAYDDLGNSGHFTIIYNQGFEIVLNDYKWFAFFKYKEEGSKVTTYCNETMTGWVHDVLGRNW
Sequence of Cathepsin C (P53634 231-394 limits assumed): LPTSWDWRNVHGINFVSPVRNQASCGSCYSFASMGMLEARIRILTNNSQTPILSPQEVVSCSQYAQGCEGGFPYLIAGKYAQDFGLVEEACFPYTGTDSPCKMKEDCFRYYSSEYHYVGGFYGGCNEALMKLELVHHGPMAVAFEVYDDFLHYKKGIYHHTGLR
Sequence of Cathepsin C (P53634 395-463 limits assumed): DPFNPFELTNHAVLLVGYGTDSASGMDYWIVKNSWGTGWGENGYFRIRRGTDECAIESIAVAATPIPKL
Sequence of Cathepsin X (Q9UBR2 62-303): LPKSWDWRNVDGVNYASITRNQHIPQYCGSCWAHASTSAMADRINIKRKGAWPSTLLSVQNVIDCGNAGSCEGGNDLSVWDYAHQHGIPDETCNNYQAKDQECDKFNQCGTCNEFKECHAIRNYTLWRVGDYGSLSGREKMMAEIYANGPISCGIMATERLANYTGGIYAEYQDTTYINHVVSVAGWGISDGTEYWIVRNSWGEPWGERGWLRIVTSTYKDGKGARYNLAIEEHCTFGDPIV

Row | pH of maximal (optimal) hydrolysis by cathepsin B (cathepsin B [3]) | % inhibition (Cathepsin K) | IC50 (Cathepsin K; pH 4.6, without pre-incubation) | IC50 (Cathepsin K; pH 7.2, without pre-incubation) | IC50 (Cathepsin H; pH 4.6, without pre-incubation) | IC50 (Cathepsin H; pH 7.2, without pre-incubation) | IC50 (Cathepsin X) | IC50 (Cathepsin S; pH 4.6) | IC50 (Cathepsin S; pH 7.2) | kinact/KI (cathepsin B [6]; cathepsin B, pH 4.6) | Ki (cathepsin B [6]; cathepsin B, pH 4.6) | IC50 (cathepsin B [6]; [9]) | kinact/KI (cathepsin B [6]; cathepsin B, pH 7.2) | Ki (cathepsin B [6]; cathepsin B, pH 7.2) | IC50 (cathepsin B [6]; [10]) | IC50 (Cathepsin V [7]; Cathepsin V, pH 7.2) | IC50 (Cathepsin L [8]) | IC50 (Cathepsin C; pH 4.6) | IC50 (Cathepsin C; pH 7.2) | SMILES | inhibition of proteolytic (cathepsin B) activity in cell lysate [1] | other results
1 | – | – | – | – | – | – | – | – | – | – | – | – | – | – | – | – | – | – | – | CCCNC(=O)[C@H]1O[C@@H]1C(=O)N[C@H](C(=O)N1CCC[C@H]1C(=O)O)[C@@H](C)CC [CA-074, reference compound] | completely inhibited | –
2 | 7.8 pH | – | – | – | – | – | – | – | – | – | – | – | – | – | – | – | – | – | – | Cc1cc(=O)oc2cc(NC(=O)[C@H](CCCCN)NC(=O)[C@H](CCCNC(=N)N)NC(=O)OCc3ccccc3)ccc12 [Z-Arg-Lys-AMC] (Cbz-Arg-Lys-{AMC}) | – | substrate activity for cathepsin V (Cathepsin V [2]; pH 7.2): no activity; substrate activity for cathepsin L (Cathepsin L [4]; pH 7.2): no activity
3 | – | no inhibition | > 16 µM | > 16 µM | > 16 µM | > 16 µM | > 16 µM | > 16 µM | 2.2 µM | 1800 M⁻¹ s⁻¹ | 15 µM | 1.5 µM | 110000 M⁻¹ s⁻¹ | 0.13 ± 0.05 µM | 0.02 ± 0.0083 µM | 0.44 µM | > 16 µM | > 16 µM | 0.85 µM | Cc1cccc(C)c1C(=O)OCC(=O)[C@H](CCCCN)NC(=O)[C@H](CCCN=C(N)N)NC(=O)OCc1ccccc1 [Z-Arg-Lys-AOMK] | completely inhibited | inhibition at 16 μM (Cathepsin H; pH 4.6, at 16 μM inhibitor): no inhibition; cell permeability [5]: cell permeable; fold more potent for cathepsin B than cathepsin S (IC50) (Cathepsin S; pH 7.2): 110 fold; reduction of cathepsin B activity with Z-Phe-Arg-AMC as substrate (cathepsin B [6]; pH 4.6): 5%; reduction of cathepsin B activity with Z-Phe-Arg-AMC as substrate (cathepsin B [6]; pH 7.2): 93%; IC50 (cathepsin B [6]; cathepsin B, pH 6.8): 0.022 µM; fold greater potency at pH 7.2 compared to pH 4.6 (KI values) (cathepsin B [6]; cathepsin B, ratio of KI at pH 4.6 and pH 7.2): 115 fold; fold more potent for cathepsin B than cathepsin V (IC50) (Cathepsin V [7]; pH 7.2): 22 fold; fold more potent for cathepsin B than cathepsin C (IC50) (Cathepsin C; pH 7.2): 43 fold
4 | 4.6 pH | – | – | – | – | – | – | – | – | – | – | – | – | – | – | – | – | – | – | Cc1cc(=O)oc2cc(NC(=O)[C@H](CCCCN)NC(=O)[C@H](CCC(=O)O)NC(=O)OCc3ccccc3)ccc12 [Z-Glu-Lys-AMC] (Cbz-Glu-Lys-{AMC}) | – | substrate activity for cathepsin V (Cathepsin V [2]; [11]): no activity; substrate activity for cathepsin L (Cathepsin L [4]; [11]): no activity
5 | – | 10% | > 16 µM | > 16 µM | > 16 µM | > 16 µM | > 16 µM | > 16 µM | > 16 µM | 2000 M⁻¹ s⁻¹ | 7.9 µM | 1.1 µM | 8200 M⁻¹ s⁻¹ | 2.3 µM | 0.32 ± 0.045 µM | > 16 µM | > 16 µM | 8.6 µM | 12 µM | Cc1cccc(C)c1C(=O)OCC(=O)C(CCCCN)NC(=O)C(CCC(=O)O)NC(=O)OCc1ccccc1 (stereo not drawn) [Z-Glu-Lys-AOMK] | – | % inhibition (Cathepsin S; pH 4.6): 26%; % inhibition (Cathepsin S; pH 7.2): 30%; IC50 (Cathepsin V [7]; Cathepsin V, pH 4.6): 1.9 µM; % inhibition (Cathepsin V [7]; Cathepsin V, pH 7.2, at 16 μM (16,000 nM) inhibitor): 10%; % inhibition (Cathepsin L [8]; pH 4.6, at 16 μM (16,000 nM) inhibitor): 23%; fold more potent for cathepsin B than cathepsin C (IC50) (Cathepsin C; pH 7.2): 38 fold
6 | – | – | – | – | – | – | – | – | – | – | – | – | – | – | – | – | – | – | – | Cc1cc(=O)oc2cc(NC(=O)C(CCCN=C(N)N)NC(=O)C(Cc3ccccc3)NC(=O)OCc3ccccc3)ccc12 (stereo not drawn) [Z-Phe-Arg-AMC, reference compound] (Cbz-Phe-Arg-{AMC}; configuration not given here) | – | substrate activity for cathepsin V (Cathepsin V [2]; [11]): cleaved; substrate activity for cathepsin L (Cathepsin L [4]; [11]): cleaved
